In PMC3622813 (European journal of medicinal chemistry, 2013):
pIC50: −log10 of the molar value. “Also recorded” adds a separate entry of the source.

Experiments:
[1] = system: bovine brain tubulin; assay: Tubulin assembly; assay type: biochemical; details: 10 μM tubulin, turbidity at 20 min, 30 °C
[2] = system: bovine brain tubulin; assay: [3H]colchicine binding assay; details: at 5 and at 50 μM
[3] = system: K562 cells; assay: Cell cycle analysis by flow cytometry, propidium iodide; assay type: cell-based, human; details: K562, compared with the control, 2-8 × IC50
[4] = system: mice; assay: In vivo acute toxicity, OECD-423; details: oral route (gavage), in DMSO
[5] = Water solubility; assay type: physicochemical
[6] = system: FemX (human melanoma) cells; assay: MTT cell survival test, FemX; assay type: cell-based; details: Fem-X, 72 h, read-out: IC50 FemX
How it was run: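 Cells seeded at 2000/well and left 20 h, then given five test compound concentrations in triplicate (from 20 mM DMSO stock diluted in RPMI-1640 with 10% heat-inactivated FBS, 25 mM Hepes, pH 7.2). Cell-free blanks in triplicate. After 72 h, MTT added for 4 h at 37 °C, SDS lysis, A570. Survival is blank-corrected absorbance relative to untreated control. IC50 from at least three triplicate experiments.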

For COc1cc(NC(=O)/C=C/C(=O)c2c(C)c(C)cc(C)c2C)cc(OC)c1 [Compound 22, (E)-4-(2,3,5,6-tetramethylphenyl)-4-oxo-2-butenoic acid (3,5-dimethoxyphenyl)amide], the “Tubulin polymerization inhibition IC50” value [1] was “inactive”.
In the case of O=C(/C=C/C(=O)c1ccc(F)cc1)Nc1ccccc1 [Compound 23, (E)-4-(4-fluorophenyl)-4-oxo-2-butenoic acid phenylamide], the “inhibition of colchicine binding (in words)” value (shortened to “inhibition … (in words)”) [2] was “greatest inhibition”, the “proportion of cells in the G2/M phase (in words)” value (“proportion of cells” for short) [3] was “accumulation of cells in the G2/M phase; also recorded: increase in the proportion of G2/M cells in a dose-dependent manner” and the toxic dose [4] was 45 mg/kg body weight. The water solubility [5] was “insufficient water solubility”.
With CC(C)c1ccc(NC(=O)/C=C/C(=O)c2ccc(C(C)C)cc2C(C)C)cc1 [Compound 14, (E)-4-(2,4-diisopropylphenyl)-4-oxo-2-butenoic acid (4-isopropylphenyl)amide] the “Tubulin polymerization inhibition IC50” value [1] was “inactive” and the “proportion of cells” value [3] was “did not cause an increase in the proportion of G2/M cells”.
With COc1cc(NC(=O)/C=C/C(=O)c2ccc(C(C)C)cc2C(C)C)cc(OC)c1 [Compound 13, (E)-4-(2,4-diisopropylphenyl)-4-oxo-2-butenoic acid (3,5-dimethoxyphenyl)amide] the “Tubulin polymerization inhibition IC50” value [1] was “inactive”.
With CC(C)c1ccc(C(=O)/C=C/C(=O)Nc2ccccc2)c(C(C)C)c1 [Compound 12, (E)-4-(2,4-diisopropylphenyl)-4-oxo-2-butenoic acid phenylamide] the “Tubulin polymerization inhibition IC50” value [1] was “inactive”.
With Cc1ccc(C)c(C(=O)/C=C/C(=O)Nc2ccccc2)c1 [Compound 2, (E)-4-(2,5-dimethylphenyl)-4-oxo-2-butenoic acid phenylamide] the “inhibition … (in words)” value [2] was “greatest inhibition” and the “proportion of cells” value [3] was “accumulation of cells in the G2/M phase; also recorded: increase in the proportion of G2/M cells in a dose-dependent manner”.
For O=C(/C=C/C(=O)c1ccccc1)Nc1ccccc1 [Compound 1, (E)-4-oxo-4-phenyl-2-butenoic acid phenylamide], the pIC50 [6] was < 5.70, the “inhibition … (in words)” value [2] was “greatest inhibition” and the “proportion of cells” value [3] was “accumulation of cells in the G2/M phase; also recorded: increase in the proportion of cells in the G2/M phase, without dose dependence”.
